Rpn11 inh = inhibitors of human proteasome Rpn11; O00487; human 26S proteasome, Ub4-pepOG fluorescence polarization; 20S core pre-blocked with epoxomicin; inhibition, % at 20 µM; 360,000 compounds, 0.59% hits; AID 588493;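 active = inhibition at 20 µM, scaled to each plate's controls, above about 33%, limit read from the data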
CSN deneddyl inh = blocks human CSN-mediated cullin deneddylation; Q92905; Purified CSN, SCF-Nedd8-OG deneddylation, fluorescence polarization; inhibition, % at 12.5 µM; 360,000 compounds, 0.38% hits; AID 651999;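 active = pattern-corrected inhibition above about 35%, with an unprinted fluorescence ratio check between 0.5 and 1.5, limit read from the data, passing the limit was not always enough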
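Test system: Human Csn5 produced in HEK293T cells | Compound: 12.5 µM single point | Times: 90 min, room temperature | Signal: Fluorescence polarization readout | Read-out basis: % inhibition of substrate cleavage by Csn5 | Controls: no-enzyme wells high, enzyme-with-substrate wells low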
TPT1 inh = blocks Candida albicans tRNA 2'-phosphotransferase; recombinant caTPT1, FP RNA substrate dephosphorylation; inhibition, % at 5 µM; 300,000 compounds, 0.81% hits; AID 1962;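 active = inhibition above the mean of all tested compounds plus 3 SD, set per screening campaign, cut at about 24% in these data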
HNF4A DNA FP = change in binding of human HNF4 alpha to DNA; HNF4a-FITC DNA binding, fluorescence polarization, 1 h; 360,000 compounds, 0.3% hits; activity change, % at 10 µM; P41235; AID 1224865; in the data active = activity change above about 30%, passing the limit was not always enough
Target sequence (P41235 whole entry, looked up): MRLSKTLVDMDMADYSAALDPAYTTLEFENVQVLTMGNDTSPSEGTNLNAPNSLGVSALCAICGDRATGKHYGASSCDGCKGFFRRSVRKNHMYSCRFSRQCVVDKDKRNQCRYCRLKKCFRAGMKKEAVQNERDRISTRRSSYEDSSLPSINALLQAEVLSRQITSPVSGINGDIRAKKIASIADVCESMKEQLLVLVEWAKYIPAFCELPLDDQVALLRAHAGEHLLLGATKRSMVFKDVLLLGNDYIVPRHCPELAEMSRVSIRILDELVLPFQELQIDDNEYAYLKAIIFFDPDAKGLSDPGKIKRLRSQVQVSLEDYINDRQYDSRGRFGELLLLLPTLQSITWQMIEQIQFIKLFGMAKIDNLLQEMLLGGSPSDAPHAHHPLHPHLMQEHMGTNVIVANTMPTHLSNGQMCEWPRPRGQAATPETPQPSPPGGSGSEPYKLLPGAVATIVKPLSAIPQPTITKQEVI
Rpn11 confirm = confirmation of human proteasome Rpn11 inhibitors. AID 602318. 1,900 compounds, 29% hits. purified human 26S proteasome, Ub4-pepOG fluorescence polarization; proteasome pretreated with epoxomicin. shares compounds with Rpn11 inh. inhibition, % at 20 µM
MMP-2 counter = counter-screen for RPN11 inhibitors: inhibition of human MMP-2. shares compounds with Rpn11 inh. recombinant MMP-2, FRET peptide cleavage fluorescence. inhibition, % at 20 µM. 1,900 compounds, 4% hits. AID 602330;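 note: human MMP-2 activated beforehand with APMA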
Thrombin FP = thrombin (bovine) inhibition counter-screen; inhibition, % at 20 µM; 1,900 compounds, 13% hits; shares compounds with Rpn11 inh; AID 602333; bovine thrombin cleavage of Ub4-pepOG, fluorescence polarization;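 active = mean inhibition at least 40% at 20 µM, or signal 3 deviations below plate average, so some actives read negative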
A number is an active result; 0 = inactive; - = no result given; + = active, no number. Sampled rows, rich in hits. Any-hit rate of the full collection: about 1.5%. Cut-off read from the data, not from the text of the source, unless noted: active = inhibition above about 40%; inactive = the rest.

SMILES	Rpn11 inh	CSN deneddyl inh	TPT1 inh	HNF4A DNA FP	Rpn11 confirm	MMP-2 counter	Thrombin FP
COc1ccc(N/C(C)=C/C(=O)c2ccccc2)cc1	0	0	0	0	-	-	-
O=C(CN1CCCc2ccccc21)N/N=C/c1ccccc1	65.5	0	0	0	0	0	0
Cc1ccc(N=Nc2c(O)[nH]c(=O)[nH]c2=O)cc1S(=O)(=O)Nc1ccc(Br)cc1	49.5	0	-	0	107.7	0	71.6
CC(=O)Nc1cnc(/C=C\CCCO)cn1	0	0	-	0	-	-	-
COc1cc(/C=C(\C#N)C(=O)Nc2cc(C(F)(F)F)ccc2Cl)ccc1OCC(=O)Nc1cccc(C(F)(F)F)c1	80	0	0	0	59	0	0
COc1ccc(OC)c(S(=O)(=O)NC(=O)C2(C)CCN2C(=O)CC2CCCC2)c1 (centres undefined)	0	0	-	0	-	-	-
Cc1cc(/C=C2\Cc3ccccc3C2=O)c(C)n1-c1ccccc1	56	0	0	0	124	0	105
COCCNC(=O)c1c(NC(=O)c2nc(SC)ncc2Cl)sc2c1CCCC2	81	0	0	0	45	0	0
C#CCOCCOCCOCCNc1nc(N2CCN(C(=O)CCCCCCCCCCNC(=O)[C@H](CCCCN)n3cc(C[C@@H](C)CC)nn3)CC2)nc(N2CCN(C(=O)CCCCCCCCCCNC(=O)[C@H](CCCCN)n3cc(C[C@@H](C)CC)nn3)CC2)n1	87.4	106.1	0	0	44.6	0	0
COc1ccc(CCNC(=O)CS(=O)Cc2nc(-c3cccs3)oc2C)cc1OC (centres undefined)	119.6	0	0	0	0	0	0
CC(=O)N[C@@H](CC(=O)O)C(=O)O	0	0	0	0	-	-	-
CCOC(=O)C1=CC[C@H]2c3c(c4ccccc4n3C)C(=O)C1N2C	0	0	-	0	-	-	-
COc1ccc(F)c(CN2CCC(n3nccc3NC(=O)CCCc3ccccc3)CC2)c1	35	0	0	0	0	0	0
Cc1cc(-c2csc(NC(=O)c3cccc(S(=O)(=O)N(C)C)c3)n2)c(C)n1-c1ccccc1	37.3	0	0	0	0	0	0
COc1cc(/C=C2\SC(=Nc3ccccc3OC)NC2=O)ccc1O	74	0	0	0	47	0	51
C[C@H](CO)N1C[C@H](C)[C@@H](CN(C)C(=O)Nc2cccc(F)c2)Oc2ncc(Br)cc2C1=O	78.8	0	-	0	0	0	0
CCn1nnnc1NCc1ccc(N2CCCC2)cc1	59	0	0	0	0	0	0
O=C(Nc1ccc(Cl)cc1)Nc1ccccc1Sc1ncc([N+](=O)[O-])s1	43.8	0	0	0	0	0	0
Cc1ccc(S(=O)(=O)Nc2cc(Cl)c(O)c3ncccc23)cc1	72.0	0	0	0	76.2	51.8	0
CCOC(=O)C1=C(C)N=c2s/c(=C\c3ccc(O)c([N+](=O)[O-])c3)c(=O)n2C1c1ccccc1OC (centres undefined)	40	0	0	0	0	0	0
Cn1c(N)c(C(=O)CSc2nc(C3CC3)n(-c3ccccc3)n2)c(=O)n(C)c1=O	0	0	-	0	-	-	-
COc1cccc(NC(=O)CN(C)C(=O)c2c(C)nn(CC(C)C)c2Cl)c1	0	0	-	0	-	-	-
O=C1c2ccccc2/C(=C\c2ccc(Br)s2)N1c1ccccc1	41	0	-	0	0	0	0
O=C(c1ccnc(Cl)c1)N1CCCC(N2CCN(c3ccccc3F)CC2)C1 (centres undefined)	53.5	0	0	0	0	0	0
Cc1cc(C)c2c(N)c(C(=O)N/N=C/c3cccs3)sc2n1	95	0	0	0	58	0	41
SMILES	Rpn11 inh	CSN deneddyl inh	TPT1 inh	HNF4A DNA FP	Rpn11 confirm	MMP-2 counter	Thrombin FP
Oc1ccc(Cl)c2cccnc12	0	0	-	0	-	-	-
CC1(C(=O)NS(=O)(=O)c2ccc3ccccc3c2)CCN1C(=O)Cc1ccc(Cl)cc1Cl (centres undefined)	0	0	-	0	-	-	-
O=C(N/N=C/C=C/c1ccccc1)c1cc2c(ccc3ccccc32)o1	99	42	0	0	0	0	0
O=C(N/N=C/c1ccncc1)c1cccc(NC(=O)c2ccc(Cl)cc2)c1	73	78	0	0	47	0	0
O=C(NC(=S)Nc1ccccc1O)c1cncc(Br)c1	48	0	0	0	0	0	0
O=c1cc(-c2ccncc2)oc2c1ccc1ccccc12	0	0	0	0	-	-	-
O=S(=O)(Nc1cc(S(=O)(=O)N2CCOCC2)ccc1NCC1CCCO1)c1ccc(F)cc1 (centres undefined)	0	0	-	0	-	-	-
COC(=O)c1ccc(CSc2ncnc3c2sc2nc(N4CCOCC4)c4c(c23)CCCC4)o1	41	0	0	0	0	0	0
C[C@H](CO)N1C[C@H](C)[C@@H](CN(C)S(C)(=O)=O)Oc2ccc(NC(=O)c3ccncc3)cc2C1=O	0	0	-	0	-	-	-
Cc1ccc(C2(C)NC(=O)N(CC(=O)Nc3ccc(Cl)c(S(=O)(=O)N4CCCCC4)c3)C2=O)cc1 (centres undefined)	0	0	0	0	-	-	-
Cc1ccc(NC(=O)CCN2C(=O)NC3(CCCC3)C2=O)cc1S(=O)(=O)N1CCOCC1	0	0	-	0	-	-	-
Cc1ccc([C@@H]2CC(=O)[C@@H]3CN(S(=O)(=O)c4ccccc4C)[C@H](c4ccc(Cl)cc4)C[C@@H]3N2S(=O)(=O)c2ccc(C)cc2)cc1	0	0	-	0	-	-	-
Nc1cccc2[nH]c(C(F)(F)F)nc12	54	0	0	0	0	0	0
COc1ccc(-c2sc(Nc3ccccc3)n[n+]2-c2ccc(F)cc2)cc1Br	0	0	0	0	-	-	-
CC(C)(C)c1nc2ccccc2c2nnc(SCC(=O)Nc3nccs3)n12	0	0	0	0	-	-	-
Cn1ncc(Cl)c1C(=O)Nc1cc(C(F)(F)F)ccc1F	+	0	0	0	0	0	0
O=C(CN1CCN(C(=O)c2cccs2)CC1)NC1CCCCC1	42	0	0	0	0	0	0
CN(C)S(=O)(=O)Nc1cccc(Br)c1	0	0	0	0	-	-	-
COc1cc(/C=N/NC(=O)c2nnn(-c3nonc3N)c2-c2cccs2)ccc1O	0	0	0	0	-	-	-
CC(C)=CCC[C@H](C)C[C@@H]1Cc2[nH][nH]c(=O)c2[C@H](c2ccc(Cl)cc2)O1	-	0	-	0	-	-	-
CN(C)c1ccc(/C=C/c2cccc[n+]2[O-])cc1	0	0	0	0	-	-	-
CCc1c(Cl)nc(N)nc1Nc1ccccc1C	76	0	-	0	0	0	0
COc1ccc(/C=C2\SC(=S)N(CCC(=O)N3CCCCC3)C2=O)cc1	0	0	0	0	-	-	-
O=c1[nH]c2ccccc2nc1NCCN1CCOCC1	43	0	0	0	0	0	0
CCOC(=O)C1=C(C)N=c2s/c(=C\c3ccc(OCC(=O)O)cc3)c(=O)n2C1c1ccc(Cl)cc1 (centres undefined)	46	0	-	0	91	0	0
C#CCOCCOCCOCCNc1nc(N2CCN(C(=O)CCCCCCCCCCNC(=O)Cn3cc(C[C@@H](C)O)nn3)CC2)nc(N2CCN(C(=O)CCCCCCCCCCNC(=O)Cn3cc(C[C@@H](C)O)nn3)CC2)n1	0	0	0	0	-	-	-
CC(C)(C)c1nc2ccccc2c2nnc(SCC(=O)Nc3nc4ccccc4s3)n12	187.5	0	0	0	81.2	0	0
